Data on six molecules can be found in PubChem BioAssay AID651943 (The Scripps Research Institute Molecular Screening Center, 2012).

This experiment has as its system E. coli V66 growth, OD600 absorbance, 18 h. The experiment is described as follows: E. coli V66 viability reduction – absorbance, dose response, round 2, counter-screen for AddAB helicase-nuclease inhibitor project, late-stage follow-up (AID 651943). In a few lines: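 System: uninfected E. coli strain V66, RecBCD+ / Control set: ciprofloxacin 0.95 µg/mL as high control, DMSO as low control / Schedule: 18 h compound exposure, 37 °C / Technique: optical density by absorbance at 600 nm / Replicates: triplicate wells per compound concentration / Dosing: 10 concentrations, 1:3 steps, highest 118.6 µM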
(In general: Counterscreens check selectivity or assay interference.)

The structures appear in SMILES notation. The source made the active and inactive calls.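 The calls were made as follows: active = bacterial viability inhibition with half-maximal concentration IC50 at or below 10 µM; inactive = the rest.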

Take `CCn1cc(C(=O)O)c(=O)c2cnc(N3CCN(C(=S)NC(=O)c4cccc(C)c4)CC3)nc21`: the IC50 (as a rule, the point on the concentration scale where inhibition reaches its midpoint) is > 39.5 µM (inactive).

As to `CCn1cc(C(=O)O)c(=O)c2cnc(N3CCN(C(=S)Nc4cccc(C(F)(F)F)c4)CC3)nc21`, the IC50 is 34.4 µM (inactive).

For `CCn1cc(C(=O)O)c(=O)c2cnc(N3CCN(C(=S)Nc4ccccc4F)CC3)nc21`, the IC50 is > 119 µM (inactive).

For `CCn1cc(C(=O)O)c(=O)c2cnc(N3CCN(C(=S)NCc4ccccc4)CC3)nc21`, the IC50 is > 119 µM (inactive).

As to `CCn1cc(C(=O)O)c(=O)c2cnc(N3CCN(C(=S)Nc4ccccc4OC)CC3)nc21`, the IC50 was > 119 µM (inactive).

Consider `CCn1cc(C(=O)O)c(=O)c2cnc(N3CCN(C(=S)Nc4ccc(Cl)cc4)CC3)nc21`, for which the IC50 is > 39.5 µM (inactive).
